Source: ChEMBL document CHEMBL1142997 (J Med Chem, 2007)

Legend:
[1] = molecular target: T1, Hydroxycarboxylic acid receptor 3 (Homo sapiens, UniProt P49019); experiment: Activity at GPR109b in CHO cells assessed as inhibition of forskolin-induced cAMP generation; type: functional, cell-based
How it was run: (§1)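 Whole-cell adenylyl cyclase FlashPlate cAMP assay on a stable receptor clone (positive clones picked by anti-HA immunostaining). Each well held 50 000 cells, stimulated with 5 µM forskolin. Normalisation: forskolin-stimulated cAMP set at 100%, cAMP from cells without forskolin at 200%. Potency reported as EC50 with number of determinations (n).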

[2] = molecular target: T1, Hydroxycarboxylic acid receptor 3; experiment: Activity at GPR109b in CHO cells assessed as inhibition of forskolin-induced cAMP generation upto 100 uM; type: functional, cell-based; parameters: scale not given: the % may be the effect or the level left; how it was run: as §1
Homo sapiens = organism: Homo sapiens; experiment: Selectivity for GPR109a over GPR109b; type: functional
How it was run: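 Whole-cell cAMP (adenylyl cyclase activation) FlashPlate assay on stable clones expressing GPR109a or GPR109b; clones picked by anti-HA immunostaining. Each clone was optimized separately, using 50 000 cells per well and 5 µM forskolin stimulation. Forskolin-stimulated cAMP was set as 100% and unstimulated cAMP as 200%. Agonist EC50 was measured at each receptor.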

T1 sequence (P49019 whole entry): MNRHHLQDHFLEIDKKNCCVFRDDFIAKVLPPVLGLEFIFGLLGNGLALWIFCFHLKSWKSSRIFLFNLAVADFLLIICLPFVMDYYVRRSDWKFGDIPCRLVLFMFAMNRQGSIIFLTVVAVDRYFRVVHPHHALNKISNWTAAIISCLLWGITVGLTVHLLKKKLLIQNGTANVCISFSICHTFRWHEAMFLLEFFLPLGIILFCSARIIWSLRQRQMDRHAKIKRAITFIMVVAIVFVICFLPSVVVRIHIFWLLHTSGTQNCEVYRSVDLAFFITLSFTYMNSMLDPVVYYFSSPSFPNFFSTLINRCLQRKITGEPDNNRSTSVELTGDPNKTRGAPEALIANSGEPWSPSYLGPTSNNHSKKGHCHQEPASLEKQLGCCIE

| Compound | EC50 [1] | further results |
| --- | --- | --- |
| CC1(c2cc(F)cc(F)c2)OC(C(=O)O)=CC1=O (stereo not given) | 33 µM (agonist) | – |
| CCc1cccc(C2(C)OC(C(=O)O)=CC2=O)c1 (stereo not given) | 6.2 µM (agonist) | – |
| CC1(C2=CCCC2)OC(C(=O)O)=CC1=O (stereo not given) | 5.1 µM (agonist) | – |
| CC1(c2cc(Cl)ccc2Cl)OC(C(=O)O)=CC1=O (stereo not given) | – | Activity [2]: < 50% |
| O=C(O)C1=CC(=O)C2(CCc3ccccc32)O1 (stereo not given) | – | Activity [2]: < 50% |
| Cc1sc(C2(C)OC(C(=O)O)=CC2=O)cc1Br (stereo not given) | 10.4 µM (agonist) | – |
| CC1(c2cccc(Br)c2)OC(C(=O)O)=CC1=O (single isomer, unassigned; (+)) | 14 µM (agonist) | – |
| COc1cccc(C2(C)OC(C(=O)O)=CC2=O)c1 (stereo not given) | – | Activity [2]: < 50% |
| CC1(c2csc(Cl)c2)OC(C(=O)O)=CC1=O (single isomer, unassigned; (+)) | 0.69 µM (agonist) | – |
| CC1(c2ccsc2)OC(C(=O)O)=CC1=O (stereo not given) | 4.2 µM (agonist) | – |
| CC1(c2cccc(Cl)c2)OC(C(=O)O)=CC1=O (stereo not given) | 22 µM (agonist) | – |
| CC1(c2cccc(C(F)(F)F)c2)OC(C(=O)O)=CC1=O (stereo not given) | 12.6 µM (agonist) | – |
| CC1(c2cc(Br)cs2)OC(C(=O)O)=CC1=O (stereo not given) | 4.1 µM (agonist) | – |
| Cc1cc(C2(C)OC(C(=O)O)=CC2=O)cs1 (single isomer, unassigned; (+)) | 0.18 µM (agonist) | – |
| CC1(c2ccccc2)OC(C(=O)O)=CC1=O (single isomer, unassigned; (-)) | – | Activity [2]: < 50% |
| CC1(c2cccc(I)c2)OC(C(=O)O)=CC1=O (stereo not given) | 5.1 µM (agonist) | – |
| CC1(c2ccncc2)OC(C(=O)O)=CC1=O (stereo not given) | – | Activity [2]: < 50% |
| O=C(O)c1cccnc1 | – | Activity [2]: < 50% |
| Cc1cc(C2(C)OC(C(=O)O)=CC2=O)cs1 (stereo in doubt; 5aj) | 0.18 µM (agonist) | – |
| Cc1cc(C2(C)OC(C(=O)O)=CC2=O)cs1 (stereo in doubt; (-)-5aj) | 5 µM (agonist) | – |

| Compound | EC50 [1] | further results |
| --- | --- | --- |
| CC1(c2csc(Cl)c2)OC(C(=O)O)=CC1=O (stereo in doubt; 5ah) | 1.7 µM (agonist) | – |
| CC1(c2ccc(F)cc2)OC(C(=O)O)=CC1=O (stereo not given) | 9.9 µM (agonist) | – |
| CC1(c2cccc(Br)c2)OC(C(=O)O)=CC1=O (stereo in doubt; 5u) | 4.9 µM (agonist) | – |
| CC1(c2ccccc2)OC(C(=O)O)=CC1=O (stereo in doubt; (+)-5a) [ACIFRAN] | 3 µM (agonist) | – |
| CC1(c2csc(Cl)c2)OC(C(=O)O)=CC1=O (stereo in doubt; (-)-5ah) | 16 µM (agonist) | – |
| CC1(c2c(F)cccc2F)OC(C(=O)O)=CC1=O (stereo not given) | 36 µM (agonist) | – |
| Cc1cnc(C(=O)O)c[n+]1[O-] | – | Activity [2]: < 50% |
| CC1(c2ccc(F)cc2F)OC(C(=O)O)=CC1=O (stereo not given) | 24 µM (agonist) | – |
| CC1(c2ccc(F)c(F)c2)OC(C(=O)O)=CC1=O (stereo not given) | 19 µM (agonist) | – |
| CC1(c2csc(Br)c2)OC(C(=O)O)=CC1=O (stereo in doubt; 5ai) | 1.5 µM (agonist) | – |
| CC1(c2ccco2)OC(C(=O)O)=CC1=O (stereo not given) | – | Activity [2]: < 50% |
| CC1(c2ccc(Cl)s2)OC(C(=O)O)=CC1=O (stereo not given) | 3.7 µM (agonist) | – |
| CCC1(c2ccccc2)OC(C(=O)O)=CC1=O (stereo not given) | 4.8 µM (agonist) | – |
| CC1(c2csc(Br)c2)OC(C(=O)O)=CC1=O (stereo in doubt; (+)-5ai) | 0.37 µM (agonist) | – |
| CC1(c2cccnc2)OC(C(=O)O)=CC1=O (stereo not given) | – | Activity [2]: < 50% |
| CC1(c2ccccc2)OC(C(=O)O)=CC1=O (stereo in doubt; 5a) [ACIFRAN] | 4.2 µM (agonist) | – |
| Cc1cccc(C2(C)OC(C(=O)O)=CC2=O)c1 (stereo not given) | – | Activity [2]: < 50% |
| Cc1csc(C2(C)OC(C(=O)O)=CC2=O)c1 (stereo not given) | 1.8 µM (agonist) | – |
| CC1(c2ccccc2)OC(C(=O)O)=CC1=O (stereo in doubt; 5a) | – | Selectivity ratio (Homo sapiens): 3 |
| Cc1ccc(C2(C)OC(C(=O)O)=CC2=O)s1 (stereo not given) | 0.27 µM (agonist) | – |
